# Source: ChEMBL document CHEMBL5058577, “EUbOPEN Chemogenomics Library 2 (Multiplex)” (2022)
# Test system: Fibroblast
# Test: Multiplex assay against human fibroblast
# Format: toxicity, cell-based
# How it was run: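 Cells stained live at seeding with Hoechst33342, BioTracker Green Microtubule Cytoskeleton Dye, MitoTracker Red and Annexin V Alexa Fluor 680 were imaged on a CQ1 microscope at 37°C and 5% CO2 after compound addition. Their classification by CellPathfinder machine-learning gating ran from Hoechst high-intensity objects versus normal cells, to healthy, pyknosed or fragmented nuclei among normal cells, to mitotic or apoptotic among pyknosed cells. Tubulin, mitochondrial-mass and membrane-permeability phenotypes are per cents of healthy-nucleus cells.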
# [1] = 12 h, 1 µM, compound concentration 1 uM, replicate 1
# [2] = 12 h, 1 µM, compound concentration 1 uM, replicate 2
# [3] = 12 h, 10 µM, compound concentration 10 uM, replicate 1
# [4] = 12 h, 10 µM, compound concentration 10 uM, replicate 2
# [5] = 24 h, 1 µM, compound concentration 1 uM, replicate 1
# [6] = 24 h, 1 µM, compound concentration 1 uM, replicate 2
# [7] = 24 h, 10 µM, compound concentration 10 uM, replicate 1
# [8] = 24 h, 10 µM, compound concentration 10 uM, replicate 2
# [9] = 48 h, 1 µM, compound concentration 1 uM, replicate 1
# [10] = 48 h, 1 µM, compound concentration 1 uM, replicate 2
# [11] = 48 h, 10 µM, compound concentration 10 uM, replicate 1
# [12] = 48 h, 10 µM, compound concentration 10 uM, replicate 2
smiles,measurement,setting,value
CCCCC[C@H](O)/C=C/[C@H]1[C@H](O)CC(=O)[C@@H]1CCCCCCC(=O)O [ALPROSTADIL],Population Apoptotic (%),[1],61%
same,Population Fragmented Nuclei (%),[1],16%
same,Population Healthy Nuclei (%),[1],71%
same,Population Hoechst High Intensity Objects (%),[1],0%
same,Population Membrane Permeable-Phenotype (%),[1],0%
same,Population Mitochondria Different-Phenotype (%),[1],1%
same,Population Mitotic Cells (%),[1],38%
same,Population Normal (%),[1],99%
same,Population Pyknosed Nuclei (%),[1],12%
same,Population Tubulin-Different-Phenotype (%),[1],12%
same,Total Cell Count,[1],150
same,Population Apoptotic (%),[2],43%
same,Population Fragmented Nuclei (%),[2],23%
same,Population Healthy Nuclei (%),[2],57%
same,Population Hoechst High Intensity Objects (%),[2],4%
same,Population Membrane Permeable-Phenotype (%),[2],10%
same,Population Mitochondria Different-Phenotype (%),[2],2%
same,Population Mitotic Cells (%),[2],56%
same,Population Normal (%),[2],95%
same,Population Pyknosed Nuclei (%),[2],18%
same,Population Tubulin-Different-Phenotype (%),[2],38%
same,Total Cell Count,[2],169
same,Population Apoptotic (%),[3],36%
same,Population Fragmented Nuclei (%),[3],7%
same,Population Healthy Nuclei (%),[3],75%
same,Population Hoechst High Intensity Objects (%),[3],5%
same,Population Membrane Permeable-Phenotype (%),[3],2%
same,Population Mitochondria Different-Phenotype (%),[3],4%
same,Population Mitotic Cells (%),[3],63%
same,Population Normal (%),[3],94%
same,Population Pyknosed Nuclei (%),[3],17%
same,Population Tubulin-Different-Phenotype (%),[3],26%
same,Total Cell Count,[3],136
same,Population Apoptotic (%),[4],34%
same,Population Fragmented Nuclei (%),[4],25%
same,Population Healthy Nuclei (%),[4],43%
same,Population Hoechst High Intensity Objects (%),[4],16%
same,Population Membrane Permeable-Phenotype (%),[4],11%
same,Population Mitochondria Different-Phenotype (%),[4],1%
same,Population Mitotic Cells (%),[4],65%
same,Population Normal (%),[4],83%
same,Population Pyknosed Nuclei (%),[4],31%
same,Population Tubulin-Different-Phenotype (%),[4],45%
same,Total Cell Count,[4],146
same,Population Apoptotic (%),[5],25%
same,Population Fragmented Nuclei (%),[5],15%
same,Population Healthy Nuclei (%),[5],73%
same,Population Hoechst High Intensity Objects (%),[5],0%
same,Population Membrane Permeable-Phenotype (%),[5],0%
same,Population Mitochondria Different-Phenotype (%),[5],1%
same,Population Mitotic Cells (%),[5],75%
same,Population Normal (%),[5],99%
same,Population Pyknosed Nuclei (%),[5],10%
same,Population Tubulin-Different-Phenotype (%),[5],15%
same,Total Cell Count,[5],147
same,Population Apoptotic (%),[6],43%
same,Population Fragmented Nuclei (%),[6],22%
same,Population Healthy Nuclei (%),[6],53%
same,Population Hoechst High Intensity Objects (%),[6],2%
same,Population Membrane Permeable-Phenotype (%),[6],8%
same,Population Mitochondria Different-Phenotype (%),[6],8%
same,Population Mitotic Cells (%),[6],56%
same,Population Normal (%),[6],97%
same,Population Pyknosed Nuclei (%),[6],24%
same,Population Tubulin-Different-Phenotype (%),[6],40%
same,Total Cell Count,[6],165
same,Population Apoptotic (%),[7],63%
same,Population Fragmented Nuclei (%),[7],14%
same,Population Healthy Nuclei (%),[7],69%
same,Population Hoechst High Intensity Objects (%),[7],2%
same,Population Membrane Permeable-Phenotype (%),[7],0%
same,Population Mitochondria Different-Phenotype (%),[7],2%
same,Population Mitotic Cells (%),[7],36%
same,Population Normal (%),[7],97%
same,Population Pyknosed Nuclei (%),[7],15%
same,Population Tubulin-Different-Phenotype (%),[7],19%
same,Total Cell Count,[7],147
same,Population Apoptotic (%),[8],30%
same,Population Fragmented Nuclei (%),[8],27%
same,Population Healthy Nuclei (%),[8],45%
same,Population Hoechst High Intensity Objects (%),[8],13%
same,Population Membrane Permeable-Phenotype (%),[8],16%
same,Population Mitochondria Different-Phenotype (%),[8],3%
same,Population Mitotic Cells (%),[8],69%
same,Population Normal (%),[8],86%
same,Population Pyknosed Nuclei (%),[8],26%
same,Population Tubulin-Different-Phenotype (%),[8],59%
same,Total Cell Count,[8],157
same,Population Apoptotic (%),[9],32%
same,Population Fragmented Nuclei (%),[9],18%
same,Population Healthy Nuclei (%),[9],62%
same,Population Hoechst High Intensity Objects (%),[9],1%
same,Population Membrane Permeable-Phenotype (%),[9],1%
same,Population Mitochondria Different-Phenotype (%),[9],4%
same,Population Mitotic Cells (%),[9],67%
same,Population Normal (%),[9],98%
same,Population Pyknosed Nuclei (%),[9],18%
same,Population Tubulin-Different-Phenotype (%),[9],30%
same,Total Cell Count,[9],152
same,Population Apoptotic (%),[10],55%
same,Population Fragmented Nuclei (%),[10],26%
same,Population Healthy Nuclei (%),[10],51%
same,Population Hoechst High Intensity Objects (%),[10],3%
same,Population Membrane Permeable-Phenotype (%),[10],6%
same,Population Mitochondria Different-Phenotype (%),[10],8%
same,Population Mitotic Cells (%),[10],44%
same,Population Normal (%),[10],96%
same,Population Pyknosed Nuclei (%),[10],21%
same,Population Tubulin-Different-Phenotype (%),[10],44%
same,Total Cell Count,[10],162
same,Population Apoptotic (%),[11],62%
same,Population Fragmented Nuclei (%),[11],11%
same,Population Healthy Nuclei (%),[11],62%
same,Population Hoechst High Intensity Objects (%),[11],2%
same,Population Membrane Permeable-Phenotype (%),[11],1%
same,Population Mitochondria Different-Phenotype (%),[11],7%
same,Population Mitotic Cells (%),[11],37%
same,Population Normal (%),[11],97%
same,Population Pyknosed Nuclei (%),[11],26%
same,Population Tubulin-Different-Phenotype (%),[11],34%
same,Total Cell Count,[11],144
same,Population Apoptotic (%),[12],48%
same,Population Fragmented Nuclei (%),[12],33%
same,Population Healthy Nuclei (%),[12],44%
same,Population Hoechst High Intensity Objects (%),[12],16%
same,Population Membrane Permeable-Phenotype (%),[12],13%
same,Population Mitotic Cells (%),[12],51%
same,Population Normal (%),[12],83%
same,Population Pyknosed Nuclei (%),[12],22%
same,Population Tubulin-Different-Phenotype (%),[12],60%
